The values below come from ChEMBL document CHEMBL1126568, “Nucleosides and nucleotides. 122. 2'-C-cyano-2'-deoxy-1-beta-D-arabinofuranosylcytosine and its derivatives. A new class of nucleoside with a broad antitumor spectrum” (J Med Chem, 1993).

Experiment [1] in a line: Percent inhibition against human oral epidermoid carcinoma KB cells at 100 ug/mL. The class given is functional. Summed up: (§1)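 MTT growth assay: 2 × 10³ cells/well exposed to compound or left untreated for 72 h. MTT then added for 4 h more; formazan dissolved in DMSO and OD read at 540 nm. % inhibition = [1 − OD sample/OD control] × 100. IC₅₀ (μM) is the concentration giving 50% growth inhibition. Single-concentration inhibition measured at 100 μg/mL.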

The test system of experiment [2] is L1210. As to the kind of experiment: Percent inhibition against murine leukemia L1210 at 100 ug/mL. The note with it: Mus musculus. The class given is functional. Summed up: as §1
For experiment [3], the system named is MCF7. As to the kind of experiment: Tested in vitro against MCF-7 human breast adenocarcinoma. It counts as functional, cell-based. Summed up:
as §1

Experiment [4] relates to COLO 320. Kind of experiment: Tested in vitro against colo-320 human colon adenocarcinoma. The class given is functional, cell-based. The note with it: COLO 320, Colon. An outline of the steps: as §1
Experiment [5] deals with Mus musculus. Kind of experiment: Tested for 60-day survivors after administration at 300 mg/kg orally in M5076 mouse reticulum cell sarcoma. To be noted: route oral. It counts as functional. An outline of the steps: (§2)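 Female BD2F1 mice were implanted s.c. with 1 × 10^6 M5076 cells and dosed orally on days 1, 4, 7, 10, 13 and 16. Vehicle was saline or 5% DMA in 0.5% CMC. Groups had six mice (three at 400 mg/kg), with nine untreated controls. The number of mice alive at 60 days was counted.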

The test system of experiment [6] is Mus musculus. As to the kind of experiment: Percent inhibition against M5076 mouse reticulum cell sarcoma after administration at 300 mg/kg orally on day 20. It counts as functional. The note with it: M5076, 480 h, route oral. An outline of the steps: (§3)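 M5076 cells (10⁶ viable, counted by Trypan blue exclusion) implanted subcutaneously into the axillary region of female BDF₁ mice. Drug given orally on days 1, 4, 7, 10, 13 and 16 after inoculation, in saline or in 5% dimethylacetamide/0.5% carboxymethyl cellulose. Six mice per group (three at 400 mg/kg); untreated controls, nine mice. Tumor volume = 0.5 × length × width²; inhibition (%) = (1 − Vt/Vc) × 100 on day 20.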

Experiment [7] has as its system Mus musculus. Kind of experiment: Tested for 60-day survivors after administration at 400 mg/kg orally in M5076 mouse reticulum cell sarcoma. The class given is functional. To be noted: route oral. Summed up:
as §2

For experiment [8], the system named is Mus musculus. Kind of experiment: Weight change in M5076 mouse reticulum cell sarcoma after administration at 100 mg/kg orally. The class given is functional. To be noted: route oral. Summed up:
(§4)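 Female BDF₁ mice with subcutaneous axillary M5076 (10⁶ cells), oral dosing on days 1, 4, 7, 10, 13 and 16 in saline or 5% DMA/0.5% CMC. Body weight change (g) = mean weight on day 20 minus mean weight on day 1.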

Experiment [9] relates to PC-8. As to the kind of experiment: Tested in vitro against PC-8 human lung adenocarcinoma. The class given is functional, cell-based. Summed up:
as §1

Experiment [10] deals with Mus musculus. Kind of experiment: Percent inhibition against M5076 mouse reticulum cell sarcoma after administration at 200 mg/kg orally on day 20. It counts as functional. The note with it: M5076, 480 h, route oral. An outline of the steps:
as §3

The test system of experiment [11] is Mus musculus. As to the kind of experiment: Tested for 60-day survivors after administration at 100 mg/kg orally in M5076 mouse reticulum cell sarcoma. It counts as functional. The note with it: route oral. Summed up:
as §2

The test system of experiment [12] is Mus musculus. As to the kind of experiment: Weight change in M5076 mouse reticulum cell sarcoma after administration at 300 mg/kg orally. The class given is functional. The note with it: route oral. An outline of the steps: as §4
Experiment [13] relates to A-375. Kind of experiment: Tested in vitro against A-375 cell line human melanoma. The class given is functional, cell-based. An outline of the steps: as §1
Experiment [14] relates to Mus musculus. As to the kind of experiment: Weight change in M5076 mouse reticulum cell sarcoma after administration at 200 mg/kg orally. The class given is functional. To be noted: route oral. Summed up:
as §4

The test system of experiment [15] is Mus musculus. Kind of experiment: Percent inhibition against M5076 mouse reticulum cell sarcoma after administration at 100 mg/kg orally on day 20. The note with it: M5076, 480 h, route oral. It counts as functional. Summed up: as §3
Experiment [16] has as its system Mus musculus. As to the kind of experiment: Percent treated was determined after administration at 300 mg/kg orally. It counts as functional. To be noted: route oral. Summed up: (§5)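 Female BDF₁ mice bearing subcutaneous M5076 (10⁶ cells, axillary). Oral dosing in saline or 5% DMA/0.5% CMC on days 1, 4, 7, 10, 13 and 16. Groups of six (three at 400 mg/kg), nine untreated controls. T/C (%) = median survival day of treated/median survival day of untreated controls × 100; 60-day survivors also recorded.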

Experiment [17] concerns QG-95. As to the kind of experiment: Tested in vitro against QG-95 human squamous cell carcinoma. The class given is functional, cell-based. An outline of the steps:
as §1

Experiment [18] has as its system ST-KM-1. As to the kind of experiment: Tested in vitro against ST-KM human stomach adenocarcinoma. The class given is functional, cell-based. The note with it: ST-KM-1, Stomach. Summed up: as §1
Experiment [19] concerns PC-13. Kind of experiment: Tested in vitro against PC-13 human lung large cell carcinoma. The class given is functional, cell-based. Summed up: as §1
Experiment [20] deals with Mus musculus. Kind of experiment: Percent treated was determined after administration at 400 mg/kg orally. The class given is functional. To be noted: route oral. An outline of the steps: as §5
Experiment [21] deals with Mus musculus. Kind of experiment: Weight change in M5076 mouse reticulum cell sarcoma after administration at 400 mg/kg orally. It counts as functional. The note with it: route oral. An outline of the steps: as §4
A short description of experiment [22]: Tested in vitro inhibitory activity against human oral epidermoid carcinoma KB cells. It counts as functional, cell-based. Summed up:
as §1

Experiment [23] relates to KKLS. Kind of experiment: Tested in vitro against KKLS human stomach adenocarcinoma. The class given is functional, cell-based. An outline of the steps:
as §1

In experiment [24] the test system is MKN-45. As to the kind of experiment: Tested in vitro against MKN-45 human stomach adenocarcinoma. It counts as functional, cell-based. The note with it: MKN-45, Stomach. An outline of the steps: as §1
Experiment [25] relates to HT-1080. Kind of experiment: Tested in vitro against HT1080 cell line human fibrosarcoma. It counts as functional, cell-based. Summed up: as §1
Experiment [26] relates to OST. As to the kind of experiment: Tested in vitro against OST human osteosarcoma. The class given is functional, cell-based. An outline of the steps: as §1
Experiment [27] deals with Mus musculus. Kind of experiment: Percent inhibition against M5076 mouse reticulum cell sarcoma after administration at 400 mg/kg orally on day 20. It counts as functional. The note with it: M5076, 480 h, route oral. Summed up:
as §3

Experiment [28] has as its system L1210. Kind of experiment: Tested in vitro inhibitory activity against murine leukemia L1210. The class given is functional, cell-based. The note with it: Mus musculus. Summed up: as §1
The subject of experiment [29] is PC-9. Kind of experiment: Tested in vitro against PC-9 human lung adenocarcinoma. It counts as functional, cell-based. An outline of the steps: as §1
Experiment [30] concerns Mus musculus. As to the kind of experiment: Tested for 60-day survivors after administration at 200 mg/kg orally in M5076 mouse reticulum cell sarcoma. It counts as functional. To be noted: route oral. Summed up: as §2
The subject of experiment [31] is HOS-TE85. Kind of experiment: Tested in vitro against MNNG/HOS cell line human osteosarcoma. It counts as functional, cell-based. Summed up: as §1
In experiment [32] the test system is Mus musculus. As to the kind of experiment: Percent treated was determined after administration at 200 mg/kg orally. To be noted: route oral. The class given is functional. An outline of the steps: as §5
The test system of experiment [33] is SW48. As to the kind of experiment: Tested in vitro against SW-48 human colon adenocarcinoma. The class given is functional, cell-based. Summed up: as §1
For experiment [34], the system named is KATO III stomach cancer cell line. As to the kind of experiment: Tested in vitro against KATO-III human stomach adenocarcinoma. It counts as functional, cell-based. An outline of the steps: as §1
Experiment [35] concerns Mus musculus. Kind of experiment: Percent treated was determined after administration at 100 mg/kg orally. It counts as functional. The note with it: route oral. An outline of the steps:
as §5

Molecules are shown by their SMILES. Bounds are passed on as bounds.

A word on the inhibition: it is the drop in the measured response relative to a control, in per cent. As for `N#C[C@H]1C(O)[C@@H](CO)O[C@H]1n1ccc(=O)[nH]c1=O` (stereo partly specified), the inhibition at 100 µg/mL in [1] turned out to be 8.4%; in experiment [2], 10.2%.
In general, IC50 refers to the concentration needed to halve the response being measured. A low value points to greater potency in that assay. Usually inhibition in vivo stands for the relative decrease from the control value, in per cent. The low end stands for little suppression, the high end for strong suppression. As a reminder, the T/C is the result in the treated group divided by that in the control group, in per cent. For `Cl.N#C[C@H]1[C@H](O)[C@@H](CO)O[C@H]1n1ccc(N)nc1=O`, the IC50 in experiment [3] was determined as 1.75 µM; in experiment [4], 1.4 µM; in [9], 15.9 µM; in [13] it was 1.4 µM; in experiment [17], 138 µM; in experiment [18], 9.71 µM. The IC50 was determined as 86.8 µM in experiment [19]; 5.2 µM in experiment [22]; 350 µM in [23]; 15.9 µM in experiment [24]; 0.53 µM in experiment [25]; 22.2 µM in [26]. Besides, the IC50 was 0.53 µM in experiment [28]; 15.3 µM in [29]; 23.6 µM in experiment [31]; over 350 µM in experiment [33]; 55.6 µM in experiment [34]. Also, the Survivors was 0 in experiment [5], 1 in experiment [7], 0 in experiment [11] and 2 in experiment [30]. In [6], this molecule displayed an inhibition in vivo at 300 mg/kg of 97%. Moreover, the Weight change is 1.7 g in experiment [8], 1 g in [12], 2 g in experiment [14] and 1.1 g in [21]. In experiment [10], this molecule had an inhibition in vivo at 200 mg/kg of 93%. The molecule also displayed an inhibition in vivo at 100 mg/kg in experiment [15] of 79%. Besides, the T/C in [16] is listed as 120%; in experiment [20], 133%; in experiment [32], 136%; in [35] it was 118%. Moreover, the inhibition in vivo at 400 mg/kg in experiment [27] came out at 99%.
Consider `Cc1cn([C@@H]2O[C@H](CO)C=C2C#N)c(=O)[nH]c1=O`, for which the IC50 is 30.4 µM in experiment [22] and 12.4 µM in experiment [28].
On to `N#C[C@H]1[C@H](O)[C@@H](CO)O[C@H]1n1cnc2c(N)ncnc21`, for which the concentration for half-maximal inhibition (IC50) is over 360 µM in [3]; over 360 µM in experiment [4]; over 360 µM in experiment [9]; 308 µM in experiment [13]; over 360 µM in experiment [17]; over 360 µM in experiment [18]. Also, the IC50 in [19] is over 360 µM; in experiment [22], 163 µM; in [23] it was over 360 µM; in experiment [24], over 360 µM; in experiment [25], over 360 µM; in [26] it was over 360 µM. Further, the IC50 in experiment [28] was 5.8 µM; in experiment [29] it was over 360 µM; in experiment [31], over 360 µM; in experiment [33], over 360 µM; in experiment [34], over 360 µM.
Regarding `CC(=O)Nc1ccn([C@@H]2O[C@H](CO)[C@@H](O)[C@@H]2C#N)c(=O)n1`, the results for the IC50 in experiment [22] and in experiment [28] were 230 µM and 25.3 µM, respectively.
